Columns and labels:
Assay type in all cases: functional
[1] = Growth inhibition of human HOP92 cells assessed as cell growth at 10^-5 M incubated for 48 hrs by sulforhodamine B assay; details: HOP-92, 48 h, read-out: Activity
[2] = Growth inhibition of human OVCAR8 cells incubated for 48 hrs by sulforhodamine B assay; details: OVCAR-8, 48 h
Outline: (§1)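 Cells were plated at 5,000–40,000 per well according to doubling time and preincubated 24 h at 37 °C in 5% CO2; time-zero plates were then TCA-fixed. Five concentrations (10-fold or ½-log dilutions, DMSO stock) were incubated 48 h. Cells were TCA-fixed, stained with 0.4% SRB and read at 515 nm. GI50 was taken where [(Ti−Tz)/(C−Tz)]×100 = 50.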

NCI-H522 [3] = test: Growth inhibition of human NCI-H522 cells incubated for 48 hrs by sulforhodamine B assay; details: NCI-H522, 48 h; outline: as §1
[4] = Growth inhibition of human UO31 cells incubated for 48 hrs by sulforhodamine B assay; details: UO-31, 48 h; outline: as §1
[5] = Growth inhibition of human SNB19 cells incubated for 48 hrs by sulforhodamine B assay; details: SNB-19, 48 h; outline: as §1
[6] = Growth inhibition of human HCT15 cells assessed as cell growth at 10 uM incubated for 48 hrs by sulforhodamine B assay; details: HCT-15, 48 h, read-out: Activity
Outline: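 Primary screen at one dose (10 µM) across 60 human cancer cell lines. Readout was growth percent relative to untreated control and time-zero.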

SK-MEL-5 = test: Growth inhibition of human SK-MEL-5 cells assessed as cell growth at 10^-8 M incubated for 48 hrs by sulforhodamine B assay; details: SK-MEL-5, 48 h, read-out: Activity
M14 [7] = test: Growth inhibition of human M14 cells incubated for 48 hrs by sulforhodamine B assay; details: M14, 48 h; outline: as §1
ACHN = test: Growth inhibition of human ACHN cells assessed as cell growth at 10^-6 M incubated for 48 hrs by sulforhodamine B assay; details: read-out: Activity
Outline: (§2)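 Five-dose assay: five concentrations from 10-fold or ½-log serial dilutions. Cells are plated at 5,000–40,000 per well according to doubling time, grown 24 h, then exposed 48 h at 37 °C, 5% CO₂. Fixed with cold 50% TCA (final addition) for 60 min at 4 °C and stained with 0.4% SRB in 1% acetic acid. Bound dye is solubilized in 10 mM Tris base and read at 515 nm. GI₅₀ is where [(Ti−Tz)/(C−Tz)]×100 = 50, with a time-zero plate as Tz.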

T47D = test: Growth inhibition of human T47D cells assessed as cell growth at 10^-4 M incubated for 48 hrs by sulforhodamine B assay; details: read-out: Activity
[8] = Growth inhibition of human PC3 cells assessed as cell growth at 10^-6 M incubated for 48 hrs by sulforhodamine B assay; details: PC-3, 48 h, read-out: Activity
[9] = Growth inhibition of human SKOV3 cells assessed as cell growth at 10^-4 M incubated for 48 hrs by sulforhodamine B assay; details: SK-OV-3, 48 h, read-out: Activity
[10] = Growth inhibition of human MOLT4 cells assessed as cell growth at 10 uM incubated for 48 hrs by sulforhodamine B assay; details: MOLT-4, 48 h, read-out: Activity
[11] = Growth inhibition of human LOXIMVI cells assessed as cell growth at 10^-7 M incubated for 48 hrs by sulforhodamine B assay; details: LOX IMVI, read-out: Activity
[12] = Growth inhibition of human SF295 cells assessed as cell growth at 10^-5 M incubated for 48 hrs by sulforhodamine B assay; details: SF-295, 48 h, read-out: Activity
A498 = test: Growth inhibition of human A498 cells assessed as cell growth at 10^-5 M incubated for 48 hrs by sulforhodamine B assay; details: A498, 48 h, read-out: Activity; outline: as §2
NCI-H522 [13] = test: Growth inhibition of human NCI-H522 cells assessed as cell growth at 10^-8 M incubated for 48 hrs by sulforhodamine B assay; details: NCI-H522, 48 h, read-out: Activity
[14] = Growth inhibition of human PC3 cells assessed as cell growth at 10^-5 M incubated for 48 hrs by sulforhodamine B assay; details: PC-3, 48 h, read-out: Activity
MDA-MB-435 = test: Growth inhibition of human MDA-MB-435 cells assessed as cell growth at 10^-4 M incubated for 48 hrs by sulforhodamine B assay; details: MDA-MB-435, 48 h, read-out: Activity
NCI/ADR-RES = test: Growth inhibition of human NCI/ADR-RES cells assessed as cell growth at 10^-4 M incubated for 48 hrs by sulforhodamine B assay; details: read-out: Activity
[15] = Growth inhibition of human HOP62 cells assessed as cell growth at 10^-5 M incubated for 48 hrs by sulforhodamine B assay; details: HOP-62, 48 h, read-out: Activity
K562 = test: Growth inhibition of human K562 cells assessed as cell growth at 10 uM incubated for 48 hrs by sulforhodamine B assay; details: K562, 48 h, read-out: Activity
M14 [16] = test: Growth inhibition of human M14 cells assessed as cell growth at 10^-4 M incubated for 48 hrs by sulforhodamine B assay; details: M14, 48 h, read-out: Activity
SR = test: Growth inhibition of human SR cells assessed as cell growth at 10^-8 M incubated for 48 hrs by sulforhodamine B assay; details: read-out: Activity
U-251 = test: Growth inhibition of human U251 cells incubated for 48 hrs by sulforhodamine B assay; details: U-251, 48 h; outline: as §1
[17] = Growth inhibition of human Caki1 cells assessed as cell growth at 10^-7 M incubated for 48 hrs by sulforhodamine B assay; details: CAKI-1, 48 h, read-out: Activity
Outline: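 Cells seeded at 5,000–40,000/well according to doubling time and preincubated 24 h at 37 °C, 5% CO2. Time-zero plates were TCA-fixed. DMSO concentrate was diluted in medium with 50 µg/ml gentamicin to give five concentrations (10-fold or ½ log steps), then exposed 48 h. Cells were TCA-fixed, stained with 0.4% SRB and read at 515 nm. Percent growth was taken against time-zero and control; GI50, TGI and LC50 derived.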

[18] = read-out: LC50 (the source's name)
[19] = read-out: pLC50 (the source's name) (converted)

## c1ccc2[nH]c(-c3ccc(Nc4nc(N5CCCCC5)nc(N5CCOCC5)n4)cc3)nc2c1
[1]
  growth at 10 µM: -54%
[2]; read-out: GI50
  GI50: 3.24 µM
[2]; [18]
  CC50: > 100 µM
[2]; read-out: TGI
  TGI: 14.3 µM
[2]; read-out: pGI50 (converted)
  GI50: 3.24 µM
[2]; [19]
  CC50: > 100 µM
[2]; read-out: pTGI (converted)
  TGI: 14.1 µM
NCI-H522 [3]; read-out: GI50
  GI50: 2360 nM
NCI-H522 [3]; [18]
  CC50: > 100 µM
NCI-H522 [3]; read-out: TGI
  TGI: 6.22 µM
NCI-H522 [3]; read-out: pGI50 (converted)
  GI50: 2340 nM
NCI-H522 [3]; [19]
  CC50: > 100 µM
NCI-H522 [3]; read-out: pTGI (converted)
  TGI: 6.17 µM
[4]
  LC50: > 100 µM
[4]; read-out: GI50
  GI50: 2000 nM
[4]; read-out: TGI
  TGI: 5.14 µM
[4]; read-out: pGI50 (converted)
  GI50: 2000 nM
[4]; [19]
  CC50: > 100 µM
[4]; read-out: pTGI (converted)
  TGI: 5.13 µM
[5]; read-out: GI50
  GI50: 3.73 µM
[5]; [18]
  CC50: > 100 µM
[5]; read-out: TGI
  TGI: 81.9 µM
[5]; read-out: pGI50 (converted)
  GI50: 3.72 µM
[5]; [19]
  CC50: > 100 µM
[5]; read-out: pTGI (converted)
  TGI: 81.3 µM
[6]
  growth at 10 µM: -33.9%
SK-MEL-5
  growth at 0.01 µM: 97%
M14 [7]; read-out: GI50
  GI50: 2050 nM
M14 [7]; [18]
  CC50: 15.6 µM
M14 [7]; read-out: TGI
  TGI: 4.72 µM
M14 [7]; read-out: pGI50 (converted)
  GI50: 2040 nM
M14 [7]; [19]
  CC50: 15.5 µM
M14 [7]; read-out: pTGI (converted)
  TGI: 4.68 µM
ACHN
  growth at 1 µM: 90%
T47D
  growth at 100 µM: -43%
[8]
  growth at 1 µM: 101%
[9]
  growth at 100 µM: -67%
[10]
  growth at 10 µM: 13.7%
[11]
  growth at 0.1 µM: 95%
[12]
  growth at 10 µM: -43%
A498
  growth at 10 µM: -51%
NCI-H522 [13]
  growth at 0.01 µM: 89%
[14]
  growth at 10 µM: -4%
MDA-MB-435
  growth at 100 µM: -29%
NCI/ADR-RES
  growth at 100 µM: -10%
[15]
  growth at 10 µM: -52%
K562
  growth at 10 µM: -6.74%
M14 [16]
  growth at 100 µM: -70%
SR
  growth at 0.01 µM: 95%
U-251; read-out: GI50
  GI50: 2180 nM
U-251; [18]
  CC50: 76.8 µM
U-251; read-out: TGI
  TGI: 10 µM
U-251; read-out: pGI50 (converted)
  GI50: 2190 nM
U-251; [19]
  CC50: 77.6 µM
U-251; read-out: pTGI (converted)
  TGI: 10 µM
[17]
  growth at 0.1 µM: 86%

From ChEMBL document CHEMBL3808334, “Synthesis and in vitro evaluation of novel triazine analogues as anticancer agents and their interaction studies with bovine serum albumin” (Eur J Med Chem, 2016)
